From ChEMBL document CHEMBL4610127, “Novel Autotaxin Inhibitor for the Treatment of Idiopathic Pulmonary Fibrosis: A Clinical Candidate Discovered Using DNA-Encoded Chemistry” (J Med Chem, 2020)
Activity calls are given as the source filed them. The calls are words filed in the database; no cut-off is given here.

Experiments:
Autotaxin [1] = molecular target: T1, Autotaxin (Homo sapiens, UniProt Q13822); test: Inhibition of C-terminal FLAG-tagged human autotaxin expressed in Freestyle 293 cells using synthetic substrate FS-3 by fluorescence based assay; assay type: cell-based
Autotaxin [2] = molecular target: T1, Autotaxin; test: Inhibition of C-terminal FLAG-tagged human autotaxin expressed in Freestyle 293 cells assessed as reduction in choline release from LPC 16:0 pre-incubated for 10 mins before LPC addition and measured after 1 hr by choline oxidase/HRP coupled assay; assay type: cell-based
Mus musculus [3] = test: Anti-fibrotic activity in C57BL/6 mouse model of bleomycin-induced lung fibrosis assessed as reduction in hydroxyproline levels at 30 to 100 mg/kg, po BID dosed until day 21 starting one day prior to bleomycin treatment; assay type: functional, organism-based
Summary of the method: (§1)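 Mice received oral doses of 30, 100 or 300 mg/kg BID. Prophylactic arm started one day before bleomycin; therapeutic arm started seven days after. Mice were sacrificed 21 days post-bleomycin and lung hydroxyproline was measured per mouse. Group medians were compared with bleomycin + vehicle by p-value. Reference inhibitor control: 30 and 100 mg/kg BID.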

Mus musculus [4] = test: Anti-fibrotic activity in C57BL/6 mouse model of bleomycin-induced lung fibrosis assessed as reduction in hydroxyproline levels at 30 to 100 mg/kg, po BID for 21 days dosed 7 days after bleomycin treatment; assay type: functional, organism-based; summary of the method: as §1

Row | SMILES | IC50 (Autotaxin [2]) [nM] | further results
1 | CNC(=O)CN1CN(c2ccccc2)C2(CCN(C(=O)[C@H](NC(=O)c3cccc(C)c3F)C3CCCCC3)CC2)C1=O | 86 | IC50 (Autotaxin [1]): 2 nM
2 | CC(C)[C@@H](NC(=O)c1cc(C(F)(F)F)ccc1Cl)C(=O)N1CCC2(CC1)C(=O)N(C)C(=O)N2c1ccc2[nH]ncc2c1 | 1470 | –
3 | CCc1nc2c(C)cc(N3CCN(CC(=O)N4CC(O)C4)CC3)cn2c1N(C)c1nc(-c2ccc(F)cc2)c(C#N)s1 | – | Activity (Mus musculus [3]): Active; Activity (Mus musculus [4]): Active
4 | Cc1cccc(C(=O)N[C@H](C(=O)N2CCC3(CC2)C(=O)N(C)CN3c2ccccc2)C2CCOCC2)c1 | 10000 | –
5 | Cc1cccc(C(=O)N[C@@H](C(=O)N2CCC3(CC2)C(=O)N(C)CN3c2ccccc2)C(C)C)c1 | – | IC50 (Autotaxin [1]): 2 nM
6 | CC(C)[C@@H](NC(=O)c1cc(C(F)(F)F)ccc1F)C(=O)N1CCC2(CC1)C(=O)N(C)C(=O)N2c1ccc(C(=O)O)cc1 | 31 | –
7 | Cc1cccc(C(=O)N[C@@H](C(=O)N2CCC3(CC2)C(=O)N(C)CN3C2CC2)C2CCCCC2)c1F | 819 | –
8 | Cc1cccc(C(=O)N[C@@H](C(=O)N2CCC3(CC2)C(=O)N(C)CN3c2ccccn2)C2CCCCC2)c1 | 905 | –
9 | CC(C)[C@@H](NC(=O)c1cccc(C(F)(F)F)c1)C(=O)N1CCC2(CC1)C(=O)N(C)C(=O)N2c1ccc2[nH]ncc2c1 | 340 | –
10 | CC(C)[C@H](NC(=O)c1cc(C(F)(F)F)ccc1F)C(=O)N1CCC2(CC1)C(=O)N(C)C(=O)N2c1ccc2[nH]ncc2c1 | 10000 | –
11 | CC(C)[C@@H](NC(=O)c1cc(C(F)(F)F)ccc1F)C(=O)N1CCC2(CC1)C(=O)N(C)CN2c1ccc2[nH]ncc2c1 | 13.4 | –
12 | CNC(=O)CN1CN(c2ccccc2)C2(CCN(C(=O)[C@H](NC(=O)c3ccccc3)C3CCCCC3)CC2)C1=O | – | IC50 (Autotaxin [1]): 350 nM
13 | CNC(=O)CN1CN(c2ccccc2)C2(CCN(C(=O)[C@H](NC(=O)c3cccc(Cl)c3)C3CCCCC3)CC2)C1=O | – | IC50 (Autotaxin [1]): 3.5 nM
14 | CC(C)[C@@H](NC(=O)c1cc(C(F)(F)F)ccc1F)C(=O)N1CCC2(CC1)C(=O)N(C)C(=O)N2c1ccccc1 | 100 | –
15 | Cc1cccc(C(=O)N[C@@H](C(=O)N2CCC3(CC2)C(=O)N(C)C(=O)N3c2ccccc2)C(C)C)c1F | 683 | –
16 | CC(C)[C@@H](NC(=O)c1cc(C(F)(F)F)ccc1F)C(=O)N1CCC2(CC1)C(=O)N(C)C(=O)N2c1cccc(Cl)c1 | 46 | –
17 | Cc1ccc(N2C(=O)N(C)C(=O)C23CCN(C(=O)[C@H](NC(=O)c2cc(C(F)(F)F)ccc2F)C(C)C)CC3)cc1 | 38 | –
18 | CN1C(=O)N(c2ccc3[nH]ncc3c2)C2(CCN(C(=O)[C@H](NC(=O)c3cc(C(F)(F)F)ccc3F)C3CCCC3)CC2)C1=O | 34 | –
19 | CC(C)[C@@H](NC(=O)c1cccc(F)c1)C(=O)N1CCC2(CC1)C(=O)N(C)CN2c1ccccc1 | – | IC50 (Autotaxin [1]): 2.2 nM
20 | Cc1ccc(C(F)(F)F)cc1C(=O)N[C@@H](C(=O)N1CCC2(CC1)C(=O)N(C)C(=O)N2c1ccc2[nH]ncc2c1)C(C)C | 4900 | –
21 | Cc1cccc(C(=O)N[C@@H](C(=O)N2CCC3(CC2)C(=O)N(C)CN3c2ccccc2)C2CCOCC2)c1 | 623 | –
22 | Cc1cccc(C(=O)N[C@@H](C(=O)N2CCC3(CC2)C(=O)N(C)CN3c2ccccc2)C2CCCCC2)c1F | 56 | IC50 (Autotaxin [1]): 1.6 nM
23 | CN1C(=O)N(c2ccc3[nH]ncc3c2)C2(CCN(C(=O)CNC(=O)c3cc(C(F)(F)F)ccc3F)CC2)C1=O | 10000 | –
